ChEMBL document CHEMBL1143600, “Synthesis and pharmacology of ethylphenidate enantiomers: the human transesterification metabolite of methylphenidate and ethanol” (J Med Chem, 2005)
Structures can show the parent of a compound that is named as a salt.

Tests used:
[1] = biological target: T1, Sodium-dependent noradrenaline transporter (Homo sapiens, UniProt P23975); assay: Inhibition of [3H]norepinephrine uptake in HEK293 cells expressing human norepinephrine transporter; format: functional, cell-based
[2] = biological target: T1, Sodium-dependent noradrenaline transporter; assay: Displacement of [125I]RTI-55 from human Norepinephrine transporter expressed in HEK293 cells; format: cell-based
[3] = biological target: T2, Sodium-dependent serotonin transporter (Homo sapiens, UniProt P31645); assay: Displacement of [125I]RTI-55 from human Serotonin transporter expressed in HEK293 cells; format: cell-based
How it was run: (§1)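 Membranes from HEK293 cells expressing the human transporter (grown to 80% confluence, lysed in 2 mM HEPES/1 mM EDTA, spun at 30000g). 10–15 µg protein was preincubated 10 min with compound in Krebs-HEPES pH 7.4 containing pargyline, tropolone, glucose and ascorbate. Nonspecific binding: 5 µM mazindol (DAT) or 5 µM imipramine (SERT). IC50 converted to Ki by Cheng-Prusoff.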

[4] = biological target: T2, Sodium-dependent serotonin transporter; assay: Inhibition of [3H]5-HT uptake in HEK293 cells expressing human serotonin transporter; format: functional, cell-based
How it was run: (§2)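 HEK293 cells expressing the human transporter were grown to confluence, triturated in Krebs-HEPES and preincubated 10 min with compound (six concentrations). Uptake was started with [3H]serotonin or [3H]dopamine at 20 nM final and stopped after 10 min by filtration over PEI-presoaked GF/C filters. Nonspecific uptake: 5 µM imipramine (SERT) or 5 µM mazindol (DAT). IC50 from triplicate curves, 2–3 independent determinations.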

[5] = biological target: T3, Sodium-dependent dopamine transporter (Homo sapiens, UniProt Q01959); assay: Displacement of [125I]-RTI-55 from Dopamine transporter expressed in HEK293 cells; format: cell-based; how it was run: as §1
[6] = biological target: T3, Sodium-dependent dopamine transporter; assay: Inhibition of [3H]dopamine uptake in HEK293 cells expressing human dopamine transporter; format: functional, cell-based; how it was run: as §2

T1 sequence (P23975 whole entry): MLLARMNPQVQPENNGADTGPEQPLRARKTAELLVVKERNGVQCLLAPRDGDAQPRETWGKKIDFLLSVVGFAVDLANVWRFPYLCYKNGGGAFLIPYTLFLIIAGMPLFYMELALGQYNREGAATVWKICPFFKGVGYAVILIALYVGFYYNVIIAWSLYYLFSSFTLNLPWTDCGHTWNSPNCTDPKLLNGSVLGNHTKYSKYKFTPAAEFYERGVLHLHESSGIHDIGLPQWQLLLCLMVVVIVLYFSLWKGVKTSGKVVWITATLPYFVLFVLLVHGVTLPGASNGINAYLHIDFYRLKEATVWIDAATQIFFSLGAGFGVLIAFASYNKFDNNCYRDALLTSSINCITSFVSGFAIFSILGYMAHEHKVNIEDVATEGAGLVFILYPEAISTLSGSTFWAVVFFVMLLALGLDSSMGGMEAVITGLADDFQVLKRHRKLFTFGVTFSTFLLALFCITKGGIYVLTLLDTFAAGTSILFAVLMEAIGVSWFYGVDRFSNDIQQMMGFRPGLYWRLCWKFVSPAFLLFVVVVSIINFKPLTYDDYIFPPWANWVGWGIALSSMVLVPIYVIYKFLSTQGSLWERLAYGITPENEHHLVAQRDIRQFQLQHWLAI
T3 sequence (Q01959 whole entry): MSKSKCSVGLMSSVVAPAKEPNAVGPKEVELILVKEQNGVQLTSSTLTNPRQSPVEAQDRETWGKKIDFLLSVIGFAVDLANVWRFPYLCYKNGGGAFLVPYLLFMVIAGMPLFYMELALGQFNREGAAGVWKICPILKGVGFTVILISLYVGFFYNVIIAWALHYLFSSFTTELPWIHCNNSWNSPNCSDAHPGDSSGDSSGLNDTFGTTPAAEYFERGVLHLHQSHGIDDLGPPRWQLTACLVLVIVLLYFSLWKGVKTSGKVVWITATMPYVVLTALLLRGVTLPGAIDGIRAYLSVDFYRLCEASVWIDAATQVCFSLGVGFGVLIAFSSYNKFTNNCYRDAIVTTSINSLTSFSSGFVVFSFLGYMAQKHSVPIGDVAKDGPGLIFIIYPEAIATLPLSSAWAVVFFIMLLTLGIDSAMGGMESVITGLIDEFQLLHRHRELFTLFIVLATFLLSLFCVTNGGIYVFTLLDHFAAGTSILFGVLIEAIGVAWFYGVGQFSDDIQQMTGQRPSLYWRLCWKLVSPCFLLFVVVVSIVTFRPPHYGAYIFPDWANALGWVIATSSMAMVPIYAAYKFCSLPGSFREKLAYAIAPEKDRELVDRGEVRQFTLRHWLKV
T2 sequence (P31645 whole entry): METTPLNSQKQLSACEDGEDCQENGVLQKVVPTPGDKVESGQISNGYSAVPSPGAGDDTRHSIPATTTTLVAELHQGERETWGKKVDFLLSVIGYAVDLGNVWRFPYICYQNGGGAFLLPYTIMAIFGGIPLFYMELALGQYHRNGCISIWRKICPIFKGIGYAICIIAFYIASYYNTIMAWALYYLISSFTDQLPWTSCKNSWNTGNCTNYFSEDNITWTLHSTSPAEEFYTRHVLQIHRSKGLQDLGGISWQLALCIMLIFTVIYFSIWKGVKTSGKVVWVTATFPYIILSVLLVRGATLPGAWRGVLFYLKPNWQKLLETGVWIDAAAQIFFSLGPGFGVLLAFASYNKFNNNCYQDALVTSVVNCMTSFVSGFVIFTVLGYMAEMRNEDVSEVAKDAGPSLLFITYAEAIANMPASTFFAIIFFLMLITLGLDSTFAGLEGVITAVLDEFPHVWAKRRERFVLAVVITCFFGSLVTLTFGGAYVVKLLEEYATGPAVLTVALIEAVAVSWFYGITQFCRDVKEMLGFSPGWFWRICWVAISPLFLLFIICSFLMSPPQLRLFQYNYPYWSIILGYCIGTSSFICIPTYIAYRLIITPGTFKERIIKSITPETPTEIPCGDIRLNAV

Structure (SMILES)	IC50 [1] [µM]	IC50 [2] [µM]	IC50 [3] [µM]	IC50 [4] [µM]	IC50 [5] [µM]	IC50 [6] [µM]
COC(=O)C(c1ccccc1)C1CCCCN1 (racemic) [METHYLPHENIDATE HYDROCHLORIDE]	0.051	0.788	> 10	–	–	–
CCOC(=O)C(c1ccccc1)C1CCCCN1 (racemic)	0.48	> 7.2	7.54	> 10	0.319	0.095
CCOC(=O)[C@@H](c1ccccc1)[C@@H]1CCCCN1 (stereo in doubt; (-)-2)	> 10	> 10	> 9.5	> 10	2.7	1.73
